Test results from ChEMBL document CHEMBL1152747, “Synthesis, SAR study and biological evaluation of novel pyrazolo[1,5-a]pyrimidin-7-yl phenyl amides as anti-proliferative agents” (Bioorg Med Chem, 2009).
The source made the active and inactive calls. No cut-off for these calls is given here.

Legend:
[1] = Antiproliferative activity against p21-/- human 80S14 cells; type: functional, cell-based
HCT-116 = assay: Antiproliferative activity against p21+/+ human HCT116 cells; type: functional, cell-based
LoVo [2] = assay: Antiproliferative activity against human LoVo cells; type: functional, cell-based
DLD-1 = assay: Antiproliferative activity against human DLD1 cells; type: functional, cell-based
HT-29 = assay: Antiproliferative activity against human HT-29 cells; type: functional, cell-based
SW-620 = assay: Antiproliferative activity against human SW620 cells; type: functional, cell-based
[3] = Plasma concentration in mouse at 50 mg/kg, po after 1 hr; type: ADME, organism-based; set-up: dose 50 mg/kg, route oral
Method in brief: (§1)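 Nude mice were dosed orally at 50 mg/kg. Blood was sampled at 1 and 4 h, and plasma levels were reported in […].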

[4] = Plasma concentration in mouse at 50 mg/kg, po after 4 hrs; type: ADME, organism-based; set-up: dose 50 mg/kg, route oral; method in brief: as §1
[5] = Binding affinity to tubulin
Method in brief: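 Binding was read by the fluorescence change of compound and tubulin tryptophan residues on binding, using unlabelled tubulin with intrinsic tryptophan fluorescence as reporter. KD was derived from this signal.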

[6] = Induction of oligomerization of tubulin
LoVo [7] = assay: Anticancer activity against human LoVo cells xenografted mouse at 30 mg/kg, po administered 20 days measured on day 21 relative to control; type: functional
Method in brief: (§2)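 Female athymic nu/nu mice were given 1×10^7 LoVo cells SC in the flank. Cells were cultured in RPMI with 10% FBS. At 90–120 mg tumour mass (day zero), mice were randomised 5 per group. Tumour mass was calculated as (length×width²)/2 every 7 days and expressed as relative growth versus day zero, treated versus control. Student t-test was run on log relative growth, with significance at p≤0.05.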

LoVo [8] = assay: Anticancer activity against human LoVo cells xenografted mouse at 50 mg/kg, po administered 20 days measured on day 21 relative to control; type: functional; method in brief: as §2

**Q.** Which IC50 [1] does the source give for `CC(C)(C)CCNc1cccc(-c2ccnc3c(C(=O)c4cccs4)cnn23)c1` here?
**A.** 550 nM

**Q.** And the IC50 (HCT-116)?
**A.** 4800 nM

**Q.** For `CC(C)(C)CC(=O)Nc1cc(-c2ccnc3c(C(=O)c4cccs4)cnn23)ccc1F`, which IC50 [1] is on record?
**A.** 190 nM

**Q.** And the IC50 (HCT-116)?
**A.** 3700 nM

**Q.** What does the source list for `Cc1ccc(-c2ccnc3c(C(=O)c4cccs4)cnn23)cc1NC(=O)CC(C)C`?
**A.** IC50 [1]: 1000 nM; IC50 (HCT-116): 9200 nM

**Q.** Which results are given for `CC(C)NC(=O)c1cccc(-c2ccnc3c(C(=O)c4cccs4)cnn23)c1`?
**A.** IC50 [1]: 680 nM; IC50 (HCT-116): > 13000 nM

**Q.** Which IC50 (LoVo [2]) does the source give for `CC(C)CC(=O)Nc1ccc(-c2ccnc3c(C(=O)c4cccs4)cnn23)s1` here?
**A.** 680 nM

**Q.** What about the IC50 (DLD-1) of the same molecule?
**A.** 620 nM

**Q.** And the IC50 (HT-29)?
**A.** 670 nM

**Q.** What about the IC50 (SW-620) of the same molecule?
**A.** 760 nM

**Q.** And the IC50 [1]?
**A.** 2000 nM

**Q.** What about the IC50 (HCT-116) of the same molecule?
**A.** > 20000 nM

**Q.** Which results are given for `CC(C)CC(=O)Nc1cc(-c2ccnc3c(C(=O)c4cccs4)cnn23)cs1`?
**A.** IC50 [1]: 7800 nM; IC50 (HCT-116): > 20000 nM

**Q.** With `CC(C)CC(=O)Nc1cc(-c2ccnc3c(C(=O)c4cccs4)cnn23)ccc1Cl` as the molecule, how does the IC50 [1] read?
**A.** 430 nM

**Q.** And the IC50 (HCT-116)?
**A.** 8800 nM

**Q.** With `CC(C)NC(=O)Nc1cc(-c2ccnc3c(C(=O)c4cccs4)cnn23)ccc1F` as the molecule, how does the IC50 (LoVo [2]) read?
**A.** 11 nM

**Q.** And the IC50 (DLD-1)?
**A.** 19 nM

**Q.** And the concentration at 1 h [3]?
**A.** 14 ng/mL

**Q.** What about the IC50 (HT-29) of the same molecule?
**A.** 17 nM

**Q.** And the IC50 (SW-620)?
**A.** 12 nM

**Q.** And the concentration at 4 h [4]?
**A.** 8 ng/mL

**Q.** And the IC50 [1]?
**A.** 41 nM

**Q.** And the IC50 (HCT-116)?
**A.** 5300 nM

**Q.** With `CC(C)NC(=O)Nc1cccc(-c2ccnc3c(C(=O)c4cccs4)cnn23)c1` as the molecule, how does the IC50 [1] read?
**A.** 89 nM

**Q.** With `CC(C)CCNc1cccc(-c2ccnc3c(C(=O)c4cccs4)cnn23)c1` as the molecule, how does the IC50 (LoVo [2]) read?
**A.** 81 nM

**Q.** And the IC50 (DLD-1)?
**A.** 120 nM

**Q.** And the IC50 (HT-29)?
**A.** 450 nM

**Q.** And the IC50 (SW-620)?
**A.** 110 nM

**Q.** And the IC50 [1]?
**A.** 770 nM

**Q.** And the IC50 (HCT-116)?
**A.** 5700 nM

**Q.** What does the source list for `O=C(NC1CCCC1)c1cccc(-c2ccnc3c(C(=O)c4cccs4)cnn23)c1`?
**A.** IC50 [1]: 390 nM; IC50 (HCT-116): 6800 nM

**Q.** For `CC(C)CC(=O)Nc1ccc(Cl)c(-c2ccnc3c(C(=O)c4cccs4)cnn23)c1`, which IC50 [1] is on record?
**A.** 2800 nM

**Q.** And the IC50 (HCT-116)?
**A.** 20000 nM

**Q.** For `CC(C)OC(=O)Nc1cccc(-c2ccnc3c(C(=O)c4cccs4)cnn23)c1`, which IC50 [1] is on record?
**A.** 51 nM

**Q.** With `CC(C)CC(=O)Nc1cccc(-c2ccnc3c(C(=O)c4cccs4)cnn23)c1` as the molecule, how does the IC50 [1] read?
**A.** 140 nM

**Q.** And the Kd [5]?
**A.** 4300 nM

**Q.** What about the Activity [6] of the same molecule?
**A.** inactive

**Q.** For `CC(C)CC(=O)Nc1cncc(-c2ccnc3c(C(=O)c4cccs4)cnn23)c1`, which IC50 [1] is on record?
**A.** 7600 nM

**Q.** And the IC50 (HCT-116)?
**A.** > 2600 nM

**Q.** For `COc1ccc(-c2ccnc3c(C(=O)c4cccs4)cnn23)cc1NC(=O)CC(C)C`, which IC50 [1] is on record?
**A.** 6400 nM

**Q.** And the IC50 (HCT-116)?
**A.** 19000 nM

**Q.** With `CC(CC(=O)Nc1cc(-c2ccnc3c(C(=O)c4cccs4)cnn23)ccc1F)C(F)(F)F` (stereo unspecified) as the molecule, how does the IC50 [1] read?
**A.** 120 nM

**Q.** And the IC50 (HCT-116)?
**A.** 2500 nM

**Q.** Which IC50 (LoVo [2]) does the source give for `CC(C)CNC(=O)c1cccc(-c2ccnc3c(C(=O)c4cccs4)cnn23)c1` here?
**A.** 150 nM

**Q.** What about the IC50 (DLD-1) of the same molecule?
**A.** 60 nM

**Q.** And the IC50 (HT-29)?
**A.** 150 nM

**Q.** What about the IC50 (SW-620) of the same molecule?
**A.** 150 nM

**Q.** What about the IC50 [1] of the same molecule?
**A.** 400 nM

**Q.** And the IC50 (HCT-116)?
**A.** 5700 nM

**Q.** With `O=C(Nc1ccccc1)c1cccc(-c2ccnc3c(C(=O)c4cccs4)cnn23)c1` as the molecule, how does the IC50 [1] read?
**A.** 310 nM

**Q.** What about the IC50 (HCT-116) of the same molecule?
**A.** 5100 nM

**Q.** What does the source list for `CCCCNC(=O)c1cccc(-c2ccnc3c(C(=O)c4cccs4)cnn23)c1`?
**A.** IC50 [1]: 340 nM; IC50 (HCT-116): 5300 nM

**Q.** For `CC(C)CC(=O)Nc1cc(-c2ccnc3c(C(=O)c4cccs4)cnn23)ccc1F`, which IC50 (LoVo [2]) is on record?
**A.** 15 nM

**Q.** And the IC50 (DLD-1)?
**A.** 16 nM

**Q.** And the T/C (LoVo [7])?
**A.** 57%

**Q.** And the concentration at 1 h [3]?
**A.** 110 ng/mL

**Q.** And the IC50 (HT-29)?
**A.** 16 nM

**Q.** What about the IC50 (SW-620) of the same molecule?
**A.** 15 nM

**Q.** And the concentration at 4 h [4]?
**A.** 40 ng/mL

**Q.** What about the IC50 [1] of the same molecule?
**A.** 89 nM

**Q.** And the T/C (LoVo [8])?
**A.** 24%

**Q.** What about the IC50 (HCT-116) of the same molecule?
**A.** 3200 nM

**Q.** And the Kd [5]?
**A.** 2500 nM

**Q.** What about the Activity [6] of the same molecule?
**A.** inactive

**Q.** Which IC50 [1] does the source give for `C/C=C/CNc1cccc(-c2ccnc3c(C(=O)c4cccs4)cnn23)c1` here?
**A.** 430 nM

**Q.** And the IC50 (HCT-116)?
**A.** 3800 nM
